# In the library only some 3.4% were active in any assay of this set; here they are far more common.
# ANO1 block: mouse TMEM16A channel inhibition, primary screen | Q8BHY3 | normalized B-score (activity score, 25-100; higher = stronger inhibition) at 10 µM | HEK293 TMEM16A/YFP iodide influx fluorescence, ionomycin | 1.2% of 310,000 active | AID 588511;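 active = ratio plate-corrected score three or more library SD toward inhibition, starting fluorescence score within five deviations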;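 also: score derived from kinetic fluorescence span divided by baseline fluorescence per well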
# VIM-2 inhibitor: blocks Pseudomonas aeruginosa VIM-2 metallo-beta-lactamase; purified VIM-2, nitrocefin hydrolysis, epi-absorbance fluorescence; inhibition, % at 5.6 µM; 0.89% of 290,000 active;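 active = inhibition above the mean of all tested compounds plus 3 SD, cutoff set per screening run, cut at about 7.5% in these data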;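 also: red hydrolysis product quenches plate fluorescence so inhibitors raise well fluorescence; 0% = enzyme with DMSO and 100% = DMSO without enzyme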
# CHT inh: human CHT choline transport inhibition; Q9GZV3; CHT-expressing cells, membrane potential dye, choline response; stronger effect = lower value; B-score at 10 µM; 0.86% of 310,000 active; AID 488975;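 active = B-score over 3 SD under the library average, and starting fluorescence ratio not unusually high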;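 also: choline stimulus applied at its EC90 after an EC20 pre-addition; B-score computed on integrated fluorescence ratio after choline addition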
# Target sequence (Q9GZV3 whole entry, looked up): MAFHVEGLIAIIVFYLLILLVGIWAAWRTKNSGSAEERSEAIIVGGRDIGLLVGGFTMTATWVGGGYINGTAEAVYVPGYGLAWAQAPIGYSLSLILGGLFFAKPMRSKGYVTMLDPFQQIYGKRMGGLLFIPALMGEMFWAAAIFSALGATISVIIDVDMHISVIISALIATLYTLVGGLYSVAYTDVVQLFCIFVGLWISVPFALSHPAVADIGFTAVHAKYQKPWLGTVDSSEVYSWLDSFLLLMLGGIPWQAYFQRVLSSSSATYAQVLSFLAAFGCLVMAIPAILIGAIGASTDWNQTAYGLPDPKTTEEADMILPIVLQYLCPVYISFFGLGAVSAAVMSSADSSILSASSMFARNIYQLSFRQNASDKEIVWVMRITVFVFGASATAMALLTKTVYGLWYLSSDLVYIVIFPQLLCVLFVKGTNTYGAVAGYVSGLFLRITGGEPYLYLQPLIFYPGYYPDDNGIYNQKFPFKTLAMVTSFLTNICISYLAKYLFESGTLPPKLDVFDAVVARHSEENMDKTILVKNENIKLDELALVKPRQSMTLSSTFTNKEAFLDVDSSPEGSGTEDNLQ
# CHT PAM: allosterically activates the human high affinity choline transporter; Q9GZV3; CHT-expressing cells, membrane potential dye, choline EC20; stronger effect = higher value; LV-AA mutant CHT in HEK293 cells; B-score at 10 µM; 0.49% of 310,000 active;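 active = initial fluorescence not abnormally high and integrated response B-score, plate-corrected, over 3 SD above library mean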
# IMP-1 inh: blocks Pseudomonas aeruginosa IMP-1 metallo-beta-lactamase; 0.45% of 290,000 active; inhibition, % at 5.6 µM; purified IMP-1, nitrocefin hydrolysis, epi-absorbance fluorescence;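 active = inhibition above the mean plus 3 SD of all compounds in the same screening run, cut at about 4.5% in these data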;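 also: 0% = IMP-1 with DMSO and 100% = DMSO wells lacking enzyme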
#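 Assay system: purified IMP-1; Quantity: IMP-1 0.2 nM before substrate addition; Medium: HEPES buffer pH 7.1 with ZnSO4 and Brij 35; Incubation: 15 min enzyme–compound preincubation, then 25 min nitrocefin reaction, 25 °C; Signal: fluorescence quenching readout, ex 480/em 530 nm; Controls: DMSO with and without IMP-1; Repeats: singlicate testing.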
# TMEM16A act: activates or potentiates the mouse TMEM16A chloride channel | HEK293 TMEM16A/YFP-H148Q/I152L, iodide quench fluorescence; stronger effect = lower value | B-score at 10 µM | 0.3% of 340,000 active | AID 623877;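 active = fluorescence-ratio B-score plate-corrected deviation score at least 3 library SD below zero, with starting fluorescence score within 5 deviations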;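 also: channel opened by trigger with iodide after compound preincubation; score built on the fluorescence ratio of max minus min over baseline; more negative score means more quench and so TMEM16A activation or potentiation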
# CHT block conf: confirmation of human choline transporter CHT inhibitors | shares compounds with CHT inh | CHT-expressing cells, choline membrane potential dye; LV-to-AA substituted CHT, HEK293 cells | CHT activity remaining % of control (stronger effect = lower value), % at 10 µM | 70% of 2,400 active;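 active = choline transporter activity left, mean of duplicates at 10 µM, below buffer-only control mean minus 3 SD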;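 also: depolarization triggered by choline at its EC90 following an EC20 pre-addition; 0% = hemicholinium-3 full block and 100% = buffer-only control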
# HEK293 CHT ctr: activity in parental HEK293 cells lacking CHT; shares compounds with CHT inh; membrane potential dye, choline response; active = decrease or increase beyond buffer ±3SD; membrane potential ratio readout (active if shifted either direction beyond buffer ±3SD; no single direction) at 10 µM; 4% of 2,400 active; AID 493222;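 also: parental cells lack the transporter so any hit is non-specific; ratio is peak minus trough fluorescence over baseline after EC90 choline challenge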
# Numbers without * were called inactive; i = inactive; . = no result shown.
SMILES,ANO1 block,VIM-2 inhibitor,CHT inh,CHT PAM,IMP-1 inh,TMEM16A act,CHT block conf,HEK293 CHT ctr
COC(=O)C1=C(N)Oc2cc(C)n(CCc3ccccc3)c(=O)c2C1c1cccnc1 (configuration not stated),i,-1,-5.2*,i,0,i,69%*,i
CCCc1ccc(OCc2ccc(C(=O)NCc3cccnc3)o2)c(OC)c1,i,-3,-5.7*,i,-2,i,68%*,i
OC(c1ccccc1)c1cccnc1 (configuration not stated),i,-3,i,i,-4,i,.,.
CC1CCN(C(=O)Cn2c3ccccc3c3nc4n(c(=O)c32)CCS4)CC1,i,2,i,i,-1,i,.,.
CCCCn1c(Oc2ccc(C(=O)OC)cc2)nc2c1c(=O)n(C)c(=O)n2C,i,-2,-6.8*,i,-3,i,i,i
Cc1ccc(C(=O)NCC(=O)NCCCc2ccccc2)cc1,i,1,-5*,i,1,i,57%*,i
CCN(Cc1ccncc1)C(=O)c1ccc(C)c(S(=O)(=O)N2CCCCC2)c1,.,.,.,.,.,i,.,.
CSC1=NS(=O)(=O)c2c(C)nn(C)c2S1,i,0,-8*,i,-4,i,29%*,i
O=C(CC1COc2ccccc2O1)NCc1ccccc1 (configuration not stated),i,2,i,i,1,i,.,.
O=C(NC12CC3CC(CC(C3)C1)C2)c1ccccc1,i,1,i,i,-5,i,.,.
Cc1nn(C)cc1S(=O)(=O)Nc1ccc(C(F)(F)F)cc1,i,-4,i,i,-4,i,.,.
Cc1cc(C)c(C#N)c(SCSCc2ccccc2)n1,i,-4,i,i,-6,i,.,.
CN(C)S(=O)(=O)c1cccc(NC(=O)c2cc(=O)[nH]c3ccccc23)c1,i,1,i,i,0,i,.,.
COc1ccc(C(CNC(=O)c2cc(S(=O)(=O)NCc3ccccc3)ccc2C)N2CCOCC2)cc1 (configuration not stated),i,.,-10*,i,.,i,19%*,i
O=C(Cc1ccc(Br)cc1)Nc1ncc([N+](=O)[O-])s1,i,-3,i,i,-1,i,.,.
COc1cc(C2Nc3ccc4ncccc4c3C3=C2C(=O)CCC3)ccc1O (configuration not stated),i,-3,-6.2*,i,-3,i,i,i
COc1ccc(CNc2ccc(-c3ccccc3OC)nn2)cc1,i,1,i,i,1,i,.,.
COCCN(C(=O)CSc1nnc(-c2ccc(C)c(C)c2)o1)c1c(N)n(CC(C)C)c(=O)[nH]c1=O,i,.,-6.3*,i,.,i,19%*,i
COc1ccc(N(CC(=O)NCc2ccc(C)cc2)S(=O)(=O)c2c(C)noc2C)cc1,i,-3,i,i,0,i,.,.
O=C(Nc1cccnc1)c1ccc(COc2ccccc2Cl)o1,i,-1,-7.3*,i,-2,i,56%*,i
CC(Sc1nncn1C)C(=O)Nc1ccc2ccccc2c1 (configuration not stated),.,.,.,.,.,i,.,.
CCCCC1=CC2=C(c3ccco3)C(=O)C(C)(OC(=O)c3ccc(OC)cc3)C(=O)C2=CN1C1CC1 (configuration not stated),i,.,i,i,.,i,.,.
CCCn1c(=O)c(C(=O)NCc2ccccn2)c(O)c2ccccc21,i,-3,-5.7*,i,-6,i,i,i
COc1ccc(CN(CCC(c2ccccc2)c2ccco2)C(=O)c2ccco2)cc1 (configuration not stated),i,3,i,i,1,i,.,.
Nc1nc2ncc(C(=O)c3cc(Cl)cc(Cl)c3O)cc2s1,i,-1,i,i,-4,i,.,.
SMILES,ANO1 block,VIM-2 inhibitor,CHT inh,CHT PAM,IMP-1 inh,TMEM16A act,CHT block conf,HEK293 CHT ctr
O=S(=O)(Nc1nc2ccccc2s1)c1ccc(Cl)nc1,i,3,i,i,1,i,67%*,i
CCOc1ccc(CN(C)C(=O)CCN2C(=O)c3ccccc3C2=O)cc1OC,i,0,i,i,-1,i,.,.
CN(C(=O)c1ccccc1Cl)C1CCCCC1,i,-1,-6.7*,i,-3,i,i,i
C/C(=N\NC(=O)c1ccoc1C)c1cccc2ccccc12,i,-4,-7.6*,i,-4,i,i,i
CC(=O)Nc1ccc(S(=O)(=O)N2CCC(NC(=O)C(Cc3ccccc3F)NC(C)=O)CC2)cc1 (configuration not stated),.,0,.,.,-1,i,.,.
CC(=O)N1CCN(C(=O)COC(=O)CNC(=O)c2ccc(C)cc2)CC1,.,.,.,.,.,i,.,.
O=c1cc(-c2ccccc2)c2c(O)cc(O)cc2o1,i,0,-5*,i,-2,i,50%*,i
Cc1ccc(S(=O)(=O)Nc2cc(C(=O)NCCN3CCCC3)ccc2N2CCCCC2)cc1,i,-3,-8.6*,i,-3,i,23%*,3.8*
O=C1C=C(c2cccc3c2sc2ccccc23)C[C@@H](c2ccc(Cl)cc2)C1,.,.,.,.,.,i,.,.
OCCn1nc(-c2ccccc2)cc1-c1ccccc1,i,-2,-9.3*,i,-2,i,26%*,i
Cc1nnc(-c2ccccc2)nc1N1CCOCC1,i,0,i,i,-2,i,.,.
COc1ccc(CCNC(=O)c2cc3c(=O)n4ccccc4nc3n(CC3CCCO3)c2=N)cc1OC (configuration not stated),i,4,i,i,0,i,.,.
Cc1ccc(S(=O)(=O)CCC(=O)Nc2cccc(C)c2)cc1,i,-1,i,i,-1,i,.,.
O=S(=O)(Nc1nc2ccccc2nc1Nc1cccc(S(=O)(=O)N2CCCCC2)c1)c1ccccc1,100*,-1,-7.4*,i,-2,i,53%*,i
O=C1C[C@H]2[C@H](CO)[C@@H](OC(=O)c3ccc(-c4ccccc4)cc3)C[C@H]2O1,25*,-2,-5.8*,i,-5,i,64%*,i
CCCC(=O)NC(=S)Nc1cccc(NC(=O)c2ccccc2Cl)c1,i,-2,-12*,i,0,i,14%*,i
COc1cc(F)ccc1CN1CCC(C(=O)Nc2ccc(Oc3ccccc3)nc2)CC1,i,-4,i,i,-4,i,.,.
